Candida biofilm: kills Candida albicans biofilms; C. albicans biofilm + clotrimazole, Alamar Blue; inhibition, % at 6 µM; 85,000 compounds, 0.14% hits; AID 834;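 active = inhibition above 20%; inactive = inhibition below 20%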;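 note: preformed 24 hr biofilms exposed to compound for 48 hr; 0% = biofilm without compound and 100% = blank killed by clotrimazole plus chlorhexidine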
DAT uptake mod: modulates human dopamine transporter uptake under cocaine. Q01959. LLC-PK1 hDAT cells, [14C]-dopamine uptake with cocaine IC80; actives deviate in either direction. 110,000 compounds, 1.3% hits. AID 449768. B-score at 10 µM;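 active = Z score or B-score, a plate-position-corrected score, falls beyond the plate's 99.7% confidence bounds, in either direction; inactive = both scores lie inside the 99.7% bounds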;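 note: scored against the spread of the other compound wells on the same plate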
Target sequence (Q01959 whole entry, looked up): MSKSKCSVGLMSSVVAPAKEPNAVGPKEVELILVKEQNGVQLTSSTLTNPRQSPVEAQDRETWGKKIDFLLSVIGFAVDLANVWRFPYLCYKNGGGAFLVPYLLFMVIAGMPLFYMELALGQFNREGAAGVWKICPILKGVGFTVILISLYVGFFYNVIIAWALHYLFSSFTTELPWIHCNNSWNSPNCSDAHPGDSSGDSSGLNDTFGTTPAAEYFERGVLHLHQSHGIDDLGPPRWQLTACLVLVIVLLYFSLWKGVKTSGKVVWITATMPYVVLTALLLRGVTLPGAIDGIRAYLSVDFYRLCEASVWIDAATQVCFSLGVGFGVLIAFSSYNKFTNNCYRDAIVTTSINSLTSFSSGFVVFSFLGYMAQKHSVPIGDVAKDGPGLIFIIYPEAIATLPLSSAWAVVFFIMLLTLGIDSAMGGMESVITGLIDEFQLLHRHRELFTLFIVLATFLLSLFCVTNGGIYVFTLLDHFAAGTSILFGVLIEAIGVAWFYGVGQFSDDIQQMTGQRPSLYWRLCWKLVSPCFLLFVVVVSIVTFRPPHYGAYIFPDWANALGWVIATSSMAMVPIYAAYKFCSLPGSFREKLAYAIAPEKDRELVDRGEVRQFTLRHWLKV
AP ELISA ortho: orthogonal test for alternative complement pathway inhibitors. Human serum alternative complement pathway, LPS-coated ELISA, C3 deposition; tested in compound mixtures. inhibition, % at 5 µM. 62,000 compounds, 0.08% hits. AID 1235;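 active = inhibition above 30% in each of the two pooled mixtures holding the compound, so the lower value exceeds 30%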;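 note: 0% = serum in Mg-EGTA without compound and 100% = EDTA serum blank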
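Medium: diluted human serum in Mg2+-EGTA GVB++. Assay system: human serum complement alternative pathway, C3 deposition onto LPS. Also added: Plate-bound LPS. Technique: Anti-C3 ELISA, OD 450 nm. Measure: percent inhibition. Incubation: 1 h at 37 °C. Dosing: 5 µM each compound, pools of ten, 50 µM per pool.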
D1 allo mod: allosterically modulates the human D1 dopamine receptor; P21728; HEK293 D1, CRE-luciferase, dopamine EC30 potentiation; actives deviate in either direction; B-score at 10 µM; 58,000 compounds, 5.9% hits; AID 641;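 active = luminescence count or its row- and column-corrected plate score outside the 99.7% band of the plate's sample wells, on either side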
MMP13 inh: inhibitors of human MMP13 | AID 570 | MMP-13 fTHP FRET cleavage, Mca fluorescence | 65,000 compounds, 0.07% hits | inhibition, % at 4 µM;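 active = inhibition above the mean of compound-free control plate wells plus 3 SD, cut at about 14% in these data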;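 note: 0% = DMSO wells and 100% = wells with reference MMP-13 inhibitor after basal subtraction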
* marks the source's active call; other numbers are inactive results; · = no result shown. Only a selection was taken, and hits are over-represented in it overall.

SMILES | Candida biofilm | DAT uptake mod | AP ELISA ortho | D1 allo mod | MMP13 inh
CC1(C)Cc2c(sc3c2c(=N)n(Cc2ccco2)c(=O)n3CC(=O)Nc2ccc(Cl)cc2)CO1 | 1.6 | 2.04* | 11.0 | · | 1.0
CC(C)(C)N1C(=O)Cc2c1nc(N)c1c(N)nc(N3CCCCC3CO)c(C#N)c21 (stereo unspecified) | -3.4 | -4.19* | 6.3 | -0.244 | -35.4
COc1ccc(NC(=O)CCCCn2c(=O)[nH]c3ccccc3c2=O)cc1 | -5.2 | -7.72* | 3.4 | 0.401 | -0.2
CCCn1nnc(NC(=O)COc2cc(C)ccc2C(C)C)n1 | 5.2 | -8.89* | 12.4 | -0.00119 | 0.7
O=C(O)CSc1nc2ccccc2o1 | 8.8 | -8.58* | -10.3 | 0.886 | -5.1
O=C(CCC(=O)c1cccs1)Nc1ccc(F)c(F)c1F | -9.3 | 0.0238 | · | · | ·
Cc1nc(NCC2CCCO2)c2oc3ccccc3c2n1 (stereo unspecified) | 2.8 | 0.447 | 4.1 | · | 0.1
COCCNc1nc(C(C)(C)C)nc2c1nnn2Cc1ccccc1Cl | -0.5 | 0.566 | 8.2 | 0.289 | -2.3
O=C(NCCCN1CCc2ccccc2C1)Nc1ccc(Cl)cc1 | 4.1 | -2.52* | · | · | ·
O=S(=O)(NCc1ccc2c(c1)OCO2)c1cnc[nH]1 | 1.0 | -1.2 | 6.0 | 0.0169 | -10.5
CC(=O)O[C@H]1C[C@@H]2CC[C@@H]3[C@H](CC[C@@]4(C)[C@H]3C[C@H]([N+]3(C)CCCCC3)[C@@H]4OC(C)=O)[C@@]2(C)C[C@@H]1[N+]1(C)CCCCC1 | 9.4 | · | 7.2 | 16.6* | -0.1
Cn1c(=O)c(-c2cc(Br)ccc2N)nc2ccccc21 | 0.8 | 0.266 | · | · | ·
NC(=S)n1[nH]c(-c2ccc([N+](=O)[O-])cc2)c(N=Nc2ccc(O)cc2)c1=O | 1.9 | · | · | · | ·
Cc1ccc(OCC(=O)Nc2nnn(C)n2)c(C)c1 | 9.8 | -2.56* | -12.1 | -1.98 | 0.2
CN(C)c1ccc(/C=N/n2ncc3ccccc32)cc1 | 8.5 | 0.917 | 3.1 | -3.44* | -13.7
CCn1cc(C(=O)N2CCN(c3ccccn3)CC2)c2cc(OC)c(OC)cc2c1=O | 10.0 | -8.71* | 15.9 | 0.391 | -1.1
Cc1cc(OC(C)C)nc(NCc2ccccc2)n1 | 5.7 | 0.294 | · | · | ·
O=C(O)CC[C@@H](C(=O)O)N1C(=O)c2ccccc2C1=O | · | -0.017 | · | · | ·
Cn1c(=O)oc2cc(S(=O)(=O)NCCN3CCN(c4ccccc4F)CC3)ccc21 | 6.5 | -0.193 | 1.4 | -5.94* | 1.9
CCCCCCC(=O)Nc1c(O)c2ccccc2[nH]c1=O | 4.9 | -0.858 | 12.7 | -3.09* | -12.1
CC12C=CC3(O1)C(C(=O)N(c1ccccc1)C3C(=O)NC1CCCC1)C2C(N)=O (stereo unspecified) | 9.8 | -0.0542 | · | · | ·
COc1cc(OC)c(OC)cc1CN1CCN(c2ccccc2OC)CC1 | 2.1 | -1.4 | 1.5 | -3.75* | 4.9
COC(=O)CSc1nc(NCC(C)C)nc(N2CCOCC2)n1 | 9.0 | -0.359 | -2.4 | 0.437 | -1.7
CC(=O)OC1C([N+]2(C)CCCCC2)C[C@H]2C3CC[C@H]4C[C@H](OC(C)=O)C([N+]5(C)CCCCC5)CC4(C)[C@H]3CCC12C (stereo partly specified) | · | -0.925 | · | · | ·
O=C(NCCc1c[nH]c2ccccc12)[C@@H]1C[C@H]1[C@@H](NP(=O)(c1ccccc1)c1ccccc1)c1ccccc1 | · | -0.195 | · | · | ·
SMILES | Candida biofilm | DAT uptake mod | AP ELISA ortho | D1 allo mod | MMP13 inh
CCc1nc2n[nH]c(N)c2c2c1CCCC2 | 5.1 | -0.321 | · | · | 0.4
Cc1cc(Cl)cc2c1NC(=O)[C@]21[C@@H]2C(=O)N(Cc3ccccc3)C(=O)[C@@H]2[C@@H]2CCCN21 | 9.8 | 3.65* | 2.1 | 0.00755 | 4.6
C=CCSc1nc2sc(C)c(C)c2c(=O)n1CC=C | 9.2 | 1.41 | · | · | ·
CC(C)Cc1cc(C(=O)Nc2cc(C(F)(F)F)ccc2Cl)no1 | 0.7 | -1.65 | · | · | ·
CN(C)S(=O)(=O)N1CCN(C(=O)c2ccccc2)CC1 | -1.4 | -4.54* | · | · | ·
O=C(NC1CC1)c1ccc(-c2nc3ccccc3s2)s1 | · | 0.0172 | 4.7 | -6* | -10.8
Cc1ccc(C2/C(=C(\O)c3cnn(-c4ccccc4)c3C)C(=O)C(=O)N2CCN(C)C)o1 (stereo unspecified) | -1.9 | -2.35* | · | -0.494 | -12.3
COc1ccc(OC)c(C(=O)CSc2nccc(-c3ccc(Br)cc3)n2)c1 | · | -0.952 | · | · | ·
Cc1nc2c(c(=O)n1CCC(C)C)c1nc3ccccc3nc1n2Cc1ccc2c(c1)OCO2 | 3.0 | 0.0688 | -3.5 | 8.83* | -14.5
